Experimental data as given in ChEMBL document CHEMBL5390262, “Further Studies on the Highly Active Des-C-Ring and Aromatic-D-Ring Analogues of 1α,25-Dihydroxyvitamin D3 (Calcitriol): Refinement of the Side Chain” (J Med Chem, 2023).
Calls of active or inactive are those of the source. The rule behind the calls is not given here.

Tests used:
MDA-MB-231 [1] = test: Antiproliferative activity against human MDA-MB-231 cells assessed as decrease in cell proliferation at 0.1 uM incubated for 48 hrs by MTT assay; assay type: functional, cell-based
Procedure, shortened: (§1)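 MDA-MB-231 cells seeded at 2 x 10^5 cells/well in medium with charcoal-treated FCS, then treated 24 h later with compound at 10^-7 M (ethanol vehicle) for 48 h, alone or together with cisplatin 25 μM. Read by MTT, DMSO solubilization, absorbance at 570 nm. Expressed as percent inhibition of proliferation relative to ethanol control normalized to 100%.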

MCF7 = test: Upregulation of Cadherin-1 protein expression in human MCF7 cells at 0.1 uM incubated for 48 hrs by Western blot analysis; assay type: functional, cell-based
Procedure, shortened: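 MCF-7 cells in charcoal-stripped FCS medium treated with compound at 10^-7 M (ethanol vehicle) for 48 h. E-cadherin protein detected by Western blot with GAPDH as loading control; bands quantified by densitometry.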

HaCaT = test: Induction of human HaCaT cells differentiation assessed as increase in formation of compact epithelioid islands at 0.1 microM incubated for 48 hrs by phase-contrast microscopy; assay type: functional, cell-based
Procedure, shortened: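 HaCaT keratinocytes in charcoal-treated FCS medium treated 24 h after plating with compound at 10^-7 M in ethanol for 48 h. Ethanol-treated controls. Differentiation judged by phase-contrast microscopy, e.g. compact epithelioid island formation.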

[2] = Toxicity in Swiss CD-1 mouse assessed as body weight change at 0.3 microg/kg,ip using sesame oil as vehicle for 21 days on every other day; conditions: in vivo, 0.0003 mg/kg, 504 h, dose 0.3 µg/kg, time 21 day
Procedure, shortened: (§2)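 Groups of 5 male Swiss CD-1 mice given 0.3 μg/kg i.p. every other day for 21 days in sesame oil vehicle; sesame oil alone as control. Body weight recorded at day 21. Serum calcium measured at end of test by colorimetric calcium assay kit. Mean ± SD, n=5.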

MDA-MB-231 [3] = test: Antiproliferative activity against human MDA-MB-231 cells cultured as 3D spheroids assessed as decrease in cell growth by measuring the sphere diameter at 0.1 uM incubated for 6 days by Phase-contrast microscopy; assay type: functional, cell-based; conditions: time 6.0 day
Procedure, shortened: (§3)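 3D culture: single-cell suspension of MDA-MB-231 (5x10^3 cells/100 μL) grown 4 days on a cell-repellent surface. Then treated 6 days with compound at 10^-7 M, given every other day, with or without cisplatin 25 μM. Ethanol control. Sphere growth quantified as relative units; mean ± SD.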

Vitamin D3 receptor = target: T1, Vitamin D3 receptor (Homo sapiens, UniProt P11473); test: Binding affinity to full length human VDR by Competitive binding assay
T1 sequence (P11473 whole entry): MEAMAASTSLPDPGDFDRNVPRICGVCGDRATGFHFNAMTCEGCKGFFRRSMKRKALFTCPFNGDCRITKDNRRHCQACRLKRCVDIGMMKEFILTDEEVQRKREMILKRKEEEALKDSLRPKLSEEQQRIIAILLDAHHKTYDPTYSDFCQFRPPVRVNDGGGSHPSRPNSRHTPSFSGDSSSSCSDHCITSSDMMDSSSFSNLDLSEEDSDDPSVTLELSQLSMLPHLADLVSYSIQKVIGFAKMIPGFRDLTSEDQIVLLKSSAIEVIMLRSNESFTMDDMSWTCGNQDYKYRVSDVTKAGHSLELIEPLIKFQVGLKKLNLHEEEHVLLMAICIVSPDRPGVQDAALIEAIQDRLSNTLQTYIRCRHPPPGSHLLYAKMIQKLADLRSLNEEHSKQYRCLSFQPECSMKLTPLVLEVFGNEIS

MDA-MB-231 [4] = test: Antiproliferative activity against human MDA-MB-231 cells cultured as 3D spheroids assessed as decrease in cell growth by measuring the sphere diameter at 0.1 uM incubated for 6 days in presence of cisplatin by Phase-contrast microscopy; assay type: functional, cell-based; conditions: time 6.0 day; procedure, shortened: as §3
Mus musculus = test: Effect on hypercalcemic activity in Swiss CD-1 mouse assessed as increase in serum calcium level at 0.3 microg/kg,ip using sesame oil as vehicle for 21 days on every other day by QuantiChom calcium assay; assay type: functional; conditions: dose 0.3 µg/kg, time 21.0 day; procedure, shortened: as §2
MDA-MB-231 [5] = test: Antiproliferative activity against human MDA-MB-231 cells assessed as decrease in cell proliferation at 0.1 uM incubated for 48 hrs in presence of cisplatin by MTT assay; assay type: functional, cell-based; procedure, shortened: as §1

SMILES | Activity (MDA-MB-231 [1]) | Activity (MCF7) | Activity (HaCaT) | Activity [2] | Activity (MDA-MB-231 [3]) | IC50 (Vitamin D3 receptor) | Activity (MDA-MB-231 [4]) | Activity (Mus musculus) | Activity (MDA-MB-231 [5])
C=C1/C(=C\C=C(/CC)c2cccc(CCC#CCC(O)(C(F)(F)F)C(F)(F)F)c2)C[C@@H](O)C[C@@H]1O | Active | Active | Active | Non-Toxic | inactive | 4.64 nM | Active | inactive | Active
C=C1/C(=C\C=C2/CCC[C@]3(C)[C@@H]([C@H](C)CCCC(C)(C)O)CC[C@@H]23)C[C@@H](O)C[C@@H]1O [CALCITRIOL] | Active | Active | Active | Toxic | inactive |  | Active | Active | Active
C=C1/C(=C\C=C(/CC)c2cccc(CCCCCC(O)(C(F)(F)F)C(F)(F)F)c2)C[C@@H](O)C[C@@H]1O | Active | Active | Active | Non-Toxic | inactive | 2.91 nM | Active | inactive | Active
C=C1/C(=C\C=C(/CC)c2cccc(CCC#CCC(C)(C)O)c2)C[C@@H](O)C[C@@H]1O | Active | Active | Active | Non-Toxic | inactive | 7.47 nM | Active | inactive | Active
C=C1/C(=C\C=C(/C)c2cccc(CCC#CCC(O)(C(F)(F)F)C(F)(F)F)c2)C[C@@H](O)C[C@@H]1O | Active | Active | Active | Non-Toxic | inactive | 45.7 nM | Active | inactive | Active
